Measurements gathered from unrelated publications.
Compare with care: the assays were run in different laboratories.
Target: Homeodomain-interacting protein kinase 1 (HIPK1, Homo sapiens, UniProt Q86Z02)
Observed: enzyme activity
Action: inhibitor

SMILES	test	setting	remaining activity [%]
O=C(O)c1ccc2c(c1)nc(NCc1ccccc1)c1ncncc12	radiometric	1 µM	70
COc1cc(Nc2cnc(C#N)c(O[C@H](C)CN(C)C)n2)ncc1-c1cnn(C)c1	radiometric	10 µM	107
Cc1ccc(C(=O)Nc2ccc(CN3CCN(C)CC3)c(C(F)(F)F)c2)cc1C#Cc1cnc2cccnn12		23.5 nM	86
O=C(Nc1cnn(-c2csc(C(=O)NC3COC3)c2)c1)Nc1c(F)cccc1Cl		5 µM	91.7
CC(C)(C)c1nc2c(s1)c1nc(N)ncc1c1ccc(NS(=O)(=O)c3c(F)cccc3F)c(F)c12	radiometric	1 µM	81
CC(C)(O)[C@H]1CC[C@H](Nc2ccc3ncc(-c4cccc(C(F)(F)F)c4)n3n2)CC1		1 µM	83.9
O=C(O)c1ccc2c(c1)nc(Nc1cccc(F)c1)c1ccncc12	radiometric	1 µM	6
COc1cc(Cl)c(C(=O)N[C@@H](CN[C@H]2CC[C@@H](N)CC2)Cc2ccc(C#N)cc2)cc1-c1ccc(CN[C@H](C)c2ccc(C)cc2)o1		1 µM	101
Oc1cccc(-c2nc(N3CCOCC3)c3oc4ncccc4c3n2)c1		10 µM	63
CCCOc1ccc(OC)c(F)c1C(=O)c1ccc(C(=O)N[C@@H]2CNC[C@H]2NC(=O)c2ccc3[nH]ncc3c2)cc1		10 µM	97
O=C(O)c1ccc2c(c1)nc(Nc1ccc(Cl)cc1)c1ncncc12	radiometric	1 µM	4
CCN(CC)c1ccc(C2=NNC(=O)CC2C)cc1[N+](=O)[O-] (stereo not shown)		10 µM	132
N#Cc1cccc(Nc2nc3cc(C(=O)O)ccc3c3cnccc23)c1	radiometric	1 µM	5
CC(C)(C)c1nc(-c2cccc(NS(=O)(=O)c3c(F)cccc3F)c2F)c(-c2ccnc(N)n2)s1	radiometric	1 µM	87
Cn1c(=O)n(-c2ccc(C(C)(C)C#N)cc2)c2c3cc(-c4cnc5ccccc5c4)ccc3ncc21		10 µM	89
O=C(O)c1ccc2c(c1)nc(NCCc1cccc(F)c1)c1ncncc12	radiometric	1 µM	15
O=C(Nc1cnn(-c2csc(C(=O)NC3COC3)c2)c1)Nc1ccccc1Cl		5 µM	96.3
O=C(O)c1ccc2c(c1)nc(Nc1ccccc1Cl)c1ncncc12	radiometric	1 µM	13
Cc1cnc(NC2CCOCC2)nc1-n1cnc(C(=O)NC(CN)c2cc(F)cc(Cl)c2)c1 (stereo not shown)	radiometric	1 µM	87
